Measured values taken from ChEMBL document CHEMBL1126637, “Dicarboxylate diamide dimercaptide (N2S2) technetium-99m complexes: synthesis and biological evaluation as potential renal radiopharmaceuticals” (J Med Chem, 1993).
“And” between values parts separate entries of the source, which are not always exact repeats. Equal entries are not always repeated.

Assays:
[1] = organism: Rattus norvegicus; test: Biodistribution of the [99mTc] complex in rat blood at 10 min postinjection (3-4 rats used); format: ADME, organism-based; details: in vivo
Summary of the method: (§1)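 Male Sprague-Dawley rats (200-300 g), ketamine/xylazine anesthesia (80 mg/kg : 8 mg/kg), bladder cannulated with PE 50 tubing. Given iv via femoral vein 0.2 mL saline holding the 99mTc complex (20 µCi) co-injected with [131I]OIH (7 µCi). Percent injected dose per organ from comparing tissue radioactivity against dilutions of the injected dose, corrected for 131I spillover into the 99mTc channel; mean ±SD, 3-4 rats.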

[2] = organism: Rattus norvegicus; test: Biodistribution of the [99mTc] complex in rat blood at 60 min postinjection (3-4 rats used); format: ADME, organism-based; details: in vivo, 1 h; summary of the method: as §1
[3] = organism: Rattus norvegicus; test: Biodistribution of the [99mTc] complex in rat heart at 10 min postinjection (3-4 rats used); format: ADME, organism-based; details: in vivo; summary of the method: as §1
[4] = organism: Rattus norvegicus; test: Biodistribution of the [99mTc] complex in rat heart at 60 min postinjection (3-4 rats used); format: ADME, organism-based; details: in vivo, 1 h; summary of the method: as §1
[5] = organism: Rattus norvegicus; test: Biodistribution of the [99mTc] complex in rat intestines at 10 min postinjection (3-4 rats used); format: ADME, organism-based, Intestine; details: in vivo; summary of the method: as §1
[6] = organism: Rattus norvegicus; test: Biodistribution of the [99mTc] complex in rat intestines at 60 min postinjection (3-4 rats used); format: ADME, organism-based, Intestine; details: in vivo, 1 h; summary of the method: as §1
[7] = organism: Rattus norvegicus; test: Biodistribution of the [99mTc] complex in rat kidney at 10 min postinjection (3-4 rats used); format: ADME, organism-based; details: in vivo; summary of the method: as §1
[8] = organism: Rattus norvegicus; test: Biodistribution of the [99mTc] complex in rat kidney at 60 min postinjection (3-4 rats used); format: ADME, organism-based; details: in vivo, 1 h; summary of the method: as §1
[9] = organism: Rattus norvegicus; test: Biodistribution of the [99mTc] complex in rat liver at 10 min postinjection (3-4 rats used); format: ADME, organism-based; details: in vivo; summary of the method: as §1
[10] = organism: Rattus norvegicus; test: Biodistribution of the [99mTc] complex in rat liver at 60 min postinjection (3-4 rats used); format: ADME, organism-based; details: in vivo, 1 h; summary of the method: as §1
[11] = organism: Rattus norvegicus; test: Biodistribution of the [99mTc] complex in rat lung at 10 min postinjection (3-4 rats used); format: ADME, organism-based; details: in vivo; summary of the method: as §1
[12] = organism: Rattus norvegicus; test: Biodistribution of the [99mTc] complex in rat lung at 60 min postinjection (3-4 rats used); format: ADME, organism-based; details: in vivo, 1 h; summary of the method: as §1
[13] = organism: Rattus norvegicus; test: Biodistribution of the [99mTc] complex in rat muscle at 10 min postinjection (3-4 rats used); format: ADME, organism-based, Muscle tissue; details: in vivo; summary of the method: as §1
[14] = organism: Rattus norvegicus; test: Biodistribution of the [99mTc] complex in rat muscle at 60 min postinjection (3-4 rats used); format: ADME, organism-based, Muscle tissue; details: in vivo, 1 h; summary of the method: as §1
[15] = organism: Rattus norvegicus; test: Biodistribution of the [99mTc] complex in rat spleen at 10 min postinjection (3-4 rats used); format: ADME, organism-based; details: in vivo; summary of the method: as §1
[16] = organism: Rattus norvegicus; test: Biodistribution of the [99mTc] complex in rat spleen at 60 min postinjection (3-4 rats used); format: ADME, organism-based; details: in vivo, 1 h; summary of the method: as §1
[17] = organism: Rattus norvegicus; test: Biodistribution of the [99mTc] complex in with OIH rat kidney at 60 min postinjection (3-4 rats used); format: ADME, organism-based; details: in vivo, 1 h; summary of the method: as §1
[18] = organism: Rattus norvegicus; test: Biodistribution of the [99mTc] complex with OIH in rat blood at 10 min postinjection (3-4 rats used); format: ADME, organism-based; details: in vivo; summary of the method: as §1
[19] = organism: Rattus norvegicus; test: Biodistribution of the [99mTc] complex with OIH in rat intestine at 10 min postinjection (3-4 rats used); format: ADME, organism-based; details: in vivo; summary of the method: as §1
[20] = organism: Rattus norvegicus; test: Biodistribution of the [99mTc] complex with OIH in rat intestine at 60 min postinjection (3-4 rats used); format: ADME, organism-based; details: in vivo, 1 h; summary of the method: as §1
[21] = organism: Rattus norvegicus; test: Biodistribution of the [99mTc] complex with OIH in rat kideny at 10 min postinjection (3-4 rats used); format: ADME, organism-based; details: in vivo; summary of the method: as §1
[22] = organism: Rattus norvegicus; test: Biodistribution of the [99mTc] complex with OIH in rat liver at 10 min postinjection (3-4 rats used); format: ADME, organism-based; details: in vivo; summary of the method: as §1
[23] = organism: Rattus norvegicus; test: Biodistribution of the [99mTc] complex with OIH in rat liver at 60 min postinjection (3-4 rats used); format: ADME, organism-based; details: in vivo, 1 h; summary of the method: as §1
[24] = organism: Rattus norvegicus; test: Biodistribution of the [99mTc] complex with OIH in rat lung at 10 min postinjection (3-4 rats used); format: ADME, organism-based; details: in vivo; summary of the method: as §1
[25] = organism: Rattus norvegicus; test: Biodistribution of the [99mTc] complex with OIH in rat muscle at 10 min postinjection (3-4 rats used); format: ADME, organism-based, Muscle tissue; details: in vivo; summary of the method: as §1
[26] = organism: Rattus norvegicus; test: Biodistribution of the [99mTc] complex with OIH in rat muscle at 60 min postinjection (3-4 rats used); format: ADME, organism-based, Muscle tissue; details: in vivo, 1 h; summary of the method: as §1
[27] = organism: Rattus norvegicus; test: Biodistribution of the [99mTc] complex with OIH in rat spleen at 10 min postinjection (3-4 rats used); format: ADME, organism-based; details: in vivo; summary of the method: as §1
[28] = organism: Rattus norvegicus; test: Biodistribution of the [99mTc] complex with OIH in rat spleen at 60 min postinjection (3-4 rats used); format: ADME, organism-based; details: in vivo, 1 h; summary of the method: as §1
[29] = organism: Rattus norvegicus; test: Biodistribution of the [99mTc] complex with OIH in rat blood at 60 min postinjection (3-4 rats used); format: ADME, organism-based; details: in vivo, 1 h; summary of the method: as §1
[30] = organism: Rattus norvegicus; test: Biodistribution of the [99mTc] complex with OIH in rat heart at 10 min postinjection (3-4 rats used); format: ADME, organism-based; details: in vivo; summary of the method: as §1
[31] = organism: Rattus norvegicus; test: Biodistribution of the [99mTc] complex with OIH in rat heart at 60 min postinjection (3-4 rats used); format: ADME, organism-based; details: in vivo, 1 h; summary of the method: as §1
[32] = tested on: Monkey; test: Percentage of counts in the pellet/total number of counts in both supernatant and pellet in monkey plasma (n=3); format: functional, Cercopithecidae
Summary of the method: (§2)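 Plasma from male cynomolgus monkey or male Sprague-Dawley rat blood (centrifuged 4000 rpm, 5 min). 99mTc complex in 50% ethanol/H2O (1 × 10^6 counts) incubated with 1 mL plasma at 37 °C for 30 min. Precipitation with 0.4 mL 10% trichloroacetic acid, centrifuged 4000 rpm 10 min, pellet washed twice with water. Bound = pellet counts/(pellet + supernatant + washes) counts; 3 determinations, mean ± SD.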

[33] = organism: Rattus norvegicus; test: Percentage of counts in the pellet/total number of counts in both supernatant and pellet in rat plasma (n=3); format: functional; summary of the method: as §2
[34] = organism: Rattus norvegicus; test: Biodistribution of the [99mTc] complex with OIH in rat lung at 60 min postinjection (3-4 rats used); format: ADME, organism-based; details: in vivo, 1 h; summary of the method: as §1
[35] = organism: Rattus norvegicus; test: Biodistribution of the [99mTc] complex with OIH in rat blood at 60 min postinjection (, 3-4 rats used); format: ADME, organism-based; details: in vivo, 1 h; summary of the method: as §1
[36] = organism: Rattus norvegicus; test: Biodistribution of the [99mTc] complex with OIH in rat intestines at 10 min postinjection (3-4 rats used); format: ADME, organism-based, Intestine; details: in vivo; summary of the method: as §1
[37] = organism: Rattus norvegicus; test: Biodistribution of the [99mTc] complex with OIH in rat intestines at 60 min postinjection (3-4 rats used); format: ADME, organism-based, Intestine; details: in vivo, 1 h; summary of the method: as §1
[38] = organism: Rattus norvegicus; test: Biodistribution of the [99mTc] complex with OIH in rat kidney at 10 min postinjection ( 3-4 rats used); format: ADME, organism-based; details: in vivo; summary of the method: as §1
[39] = organism: Rattus norvegicus; test: Biodistribution of the [99mTc] complex with OIH in rat kidney at 60 min postinjection (3-4 rats used); format: ADME, organism-based; details: in vivo, 1 h; summary of the method: as §1
[40] = organism: Rattus norvegicus; test: Biodistribution of the [99mTc] complex with OIH in rat spleen at 10 min postinjection (mean +/- SD, 3-4 rats used); format: ADME, organism-based; details: in vivo; summary of the method: as §1
[41] = tested on: Monkey; test: Percentage of counts in the pellet/total number of counts in both supernatant and pellet in monkey plasma; format: functional, Cercopithecidae; summary of the method: as §2
[42] = organism: Rattus norvegicus; test: Percentage of counts in the pellet/total number of counts in both supernatant and pellet in rat plasma; format: functional; summary of the method: as §2

Injected dose [1] [%] | Injected dose [2] [%] | Injected dose [3] [%] | Injected dose [4] [%] | Injected dose [5] [%] | Injected dose [6] [%] | Injected dose [7] [%] | Injected dose [8] [%] | Injected dose [9] [%] | Injected dose [10] [%] | Injected dose [11] [%] | Injected dose [12] [%] | Injected dose [13] [%] | Injected dose [14] [%] | Injected dose [15] [%] | Injected dose [16] [%] | Injected dose [18] [%] | Injected dose [22] [%] | Injected dose [28] | Compound | Activity [33] [%] | also measured
26.2 | 15.2 | 0.4 | 0.3 | 1.4 | 1.7 | 5.3 | 1.9 | 5 | 3 | 1.1 | 0.7 | 22.8 | 20.4 | 0.2 | 0.1 | 4.4 | 3.3 | < 0.1% | COC(=O)C(CC(=O)NCCNC(=O)CC(SC(=O)c1ccccc1)C(=O)OC)SC(=O)c1ccccc1 (centres undefined) | 22 | Injected dose [17]: 0.5%; Injected dose [19]: 1.6%; Injected dose [20]: 1.6%; Injected dose [21]: 9.9%; Injected dose [23]: 0.5%; Injected dose [24]: 0.2%; Injected dose [25]: 7.9%; Injected dose [26]: 1.6%; Injected dose [27]: < 0.1%; Injected dose [29]: 0.5%; Injected dose [30]: 0.1%; Injected dose [31]: < 0.1%; Activity [32]: 26.5%; Injected dose [34]: < 0.1%
– | – | – | – | – | – | – | – | – | – | – | – | – | – | – | – | – | – | – | [sequence] | 30.3 | Activity ([32]; Cercopithecidae): 35.2%
26.7 | 16.4 | 0.4 | 0.2 | 1.7 | 1.3 | 4.3 | 2.1 | 5 | 3.1 | 1.2 | 0.7 | 26.9 | 21.1 | 0.3 | 0.1 | 5.3 | 2.5 | < 0.1% | COC(=O)CC(SC(=O)c1ccccc1)C(=O)NCCNC(=O)C(CC(=O)OC)SC(=O)c1ccccc1 (centres undefined) | – | Injected dose [35]: 0.6%; Injected dose [36]: 1.4%; Injected dose [37]: 0.8%; Injected dose [38]: 6.9%; Injected dose [39]: 0.6%; Injected dose [23]: 0.3%; Injected dose [24]: 0.3%; Injected dose [25]: 9.9%; Injected dose [26]: 1.6%; Injected dose [40]: 0.1%; Injected dose [30]: < 0.1%; Injected dose [31]: < 0.1%; Activity [41]: 26.2%; Activity [42]: 31.1%; Injected dose [34]: < 0.1%

Compound | Injected dose [1] [%] | Injected dose [2] [%] | Injected dose [3] [%] | Injected dose [4] [%] | Injected dose [5] [%] | Injected dose [6] [%] | Injected dose [7] [%] | Injected dose [8] [%] | Injected dose [9] [%] | Injected dose [10] [%] | Injected dose [11] [%] | Injected dose [12] [%] | Injected dose [13] [%] | Injected dose [14] [%] | Injected dose [15] [%] | Injected dose [16] [%] | Injected dose [18] [%] | Injected dose [22] [%] | Injected dose [28] | Activity [33] [%] | also measured
CCOC(=O)C(SC(=O)c1ccccc1)C(=O)NCCNC(=O)C(SC(=O)c1ccccc1)C(=O)OCC (centres undefined) | 24 | 13.1 | 0.4 | 0.2 | 1.6 | 1.3 | 6 | 4 | 4.9 | 5 | 0.9 | 0.7 | 23.6 | 21.5 | 0.2 | 0.1 | – | – | 0.9% and 0.2% and 0.4% and 2% and 1.6% and < 0.1% | 21.4 | Activity [32]: 21.9%
